Values after ≈ are worked out from the molar mass of the structure shown. Where a SMILES comes first, the peptide text is derived from it. [ ]: non-standard residue; d: D form. The star is where a group is joined. X1 = CC(C)C[C@@H](C[N+]1=C2CCCN2CCC1)N*; Pip = O=C(O)[C@@H]1CCCCN1; Iva = CC[C@](C)(N)C(=O)O; Aib = CC(C)(N)C(=O)O; βAla = NCCC(=O)O
Key:
Plasmodium falciparum [1] = experiment: Antiplasmodial activity against chloroquine-resistant Plasmodium falciparum K1 infected in human erythrocytes assessed as parasite growth inhibition; assay type: functional, organism-based; settings: K1, Erythrocyte
Plasmodium falciparum [2] = experiment: Antiplasmodial activity against chloroquine-resistant Plasmodium falciparum FCR3 infected in human erythrocytes assessed as parasite growth inhibition; assay type: functional, organism-based; settings: FCR-3/Gambia, Erythrocyte
Plasmodium falciparum [3] = experiment: Antiplasmodial activity against multidrug-resistant Plasmodium falciparum Dd2 infected in human A-positive erythrocytes assessed as reduction in parasitemia incubated for 72 hrs by fluorescence-based SYBR-Green-1 assay; assay type: functional, organism-based; settings: Dd2, Erythrocyte
HepG2 = experiment: Cytotoxicity against human HepG2 cells assessed as decrease in cell viability measured after 48 hrs by MTS assay; assay type: cell-based; settings: HepG2, 48 h
Outline: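 After 48 h at 37 °C and 5% CO2, MTS was added for 4 h and absorbance read at 490 nm. Values were normalized to Triton X-100-lysed wells (0% growth) and untreated wells. EC50 is the mean of triplicate experiments.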

[4] = Selectivity index, ratio of EC50 for human HepG2 cells to EC50 for antiplasmodial activity against multidrug-resistant Plasmodium falciparum Dd2 infected in human A-positive erythrocytes; assay type: toxicity, cell-based; settings: read-out: Ratio EC50
Plasmodium falciparum [5] = experiment: Antiplasmodial activity against Plasmodium falciparum assessed as parasite growth inhibition; assay type: functional

Compound | EC50 (Plasmodium falciparum [1]) | EC50 (Plasmodium falciparum [2]) | EC50 (Plasmodium falciparum [3]) | EC50 (HepG2) | selectivity ratio [4] | MIC (Plasmodium falciparum [5])
CCCCCCC/C=C\CCCCCCCC(=O)N[C@H](C(=O)N1C[C@H](C)C[C@H]1C(=O)N[C@H](C(=O)N[C@@H](CC(N)=O)C(=O)N[C@@H](C)[C@H]1N[C@@H](CO)[C@H](O)[C@@H](CCCCCCCCCCCCC)O1)C(C)C)[C@@H](C)O | 0.15 µM | 0.15 µM | – | – | – | –
CCCCCCC/C=C\CCCCCCCC(=O)N[C@H](C(=O)N1C[C@H](C)C[C@H]1C(=O)N[C@H](C(=O)N[C@@H](CC(N)=O)C(N)=O)C(C)C)[C@@H](C)O (HELM PEPTIDE1{[CCCCCCC/C=C\CCCCCCCC(=O)[*:2]].T.[C[C@@H]1C[C@@H](C(=O)[*:2])N([*:1])C1].V.N.[am]}$$$$V2.0) | 0.15 µM | 0.15 µM | – | – | – | –
CC(=O)NC(C)(C)C(=O)N[C@@H](C)C(=O)N[C@@H](C)C(=O)N[C@@H](C)C(=O)NC(C)(C)C(=O)NC(C)(C)C(=O)N[C@@H](CCC(N)=O)C(=O)NC(C)(C)C(=O)N[C@H](C(=O)NC(C)(C)C(=O)NCC(=O)N[C@@H](CC(C)C)C(=O)NC(C)(C)C(=O)N1CCC[C@H]1C(=O)N[C@H](C(=O)NC(C)(C)C(=O)NC(C)(C)C(=O)N[C@@H](CCC(N)=O)C(=O)N[C@@H](CCC(N)=O)C(=O)N[C@H](CO)Cc1ccccc1)C(C)C)C(C)C (HELM PEPTIDE1{[ac].[Aib].A.A.A.[Aib].[Aib].Q.[Aib].V.[Aib].G.L.[Aib].P.V.[Aib].[Aib].Q.Q.[OC[C@H](Cc1ccccc1)N[*:1]]}$$$$V2.0) | – | – | 0.56 µM | 9.28 µM | 17 | –
CC[C@H](C)[C@H](NC(=O)[C@H](CC(C)C)NC(=O)[C@H](CC(N)=O)NC(=O)C(C)(C)NC(C)=O)C(=O)NC(C)(C)C(=O)N1CCC[C@H]1C(=O)N[C@](C)(CC)C(=O)N[C@@H](CC(C)C)C(=O)NC(C)(C)C(=O)N1CCC[C@H]1C(=O)N[C@H](CO)CC(C)C (HELM PEPTIDE1{[ac].[Aib].N.L.I.[Aib].P.[CC[C@@](C)(N[*:1])C(=O)[*:2]].L.[Aib].P.[CC(C)C[C@@H](CO)N[*:1]]}$$$$V2.0) | – | – | 0.72 µM | > 25 µM | > 35 | –
CC[C@H](C)[C@H](NC(=O)[C@H](C)NC(=O)[C@@H]1CCCN1C(=O)C(C)(C)NC(=O)[C@H](CC(C)C)NC(=O)[C@H](CC(N)=O)NC(=O)C(C)(C)NC(C)=O)C(=O)NC(C)(C)C(=O)N1CCC[C@H]1C(=O)NC(C)(C)C(=O)N[C@@H](CC(C)C)C(=O)NC(C)(C)C(=O)N1CCC[C@H]1C(=O)N[C@H](CO)CC(C)C (HELM PEPTIDE1{[ac].[Aib].N.L.[Aib].P.A.I.[Aib].P.[Aib].L.[Aib].P.[CC(C)C[C@@H](CO)N[*:1]]}$$$$V2.0) | – | – | 0.42 µM | > 25 µM | > 60 | –
CC[C@H](C)[C@H](NC(=O)[C@H](CO)NC(=O)[C@@H]1CCCN1C(=O)C(C)(C)NC(=O)[C@H](CC(C)C)NC(=O)[C@H](CC(N)=O)NC(=O)C(C)(C)NC(C)=O)C(=O)NC(C)(C)C(=O)N1CCC[C@H]1C(=O)NC(C)(C)C(=O)N[C@@H](CC(C)C)C(=O)NC(C)(C)C(=O)N1CCC[C@H]1C(=O)N[C@H](CO)CC(C)C (HELM PEPTIDE1{[ac].[Aib].N.L.[Aib].P.S.I.[Aib].P.[Aib].L.[Aib].P.[CC(C)C[C@@H](CO)N[*:1]]}$$$$V2.0) | – | – | 0.63 µM | > 25 µM | > 40 | –
CC(=O)NC(C)(C)C(=O)N[C@@H](CC(N)=O)C(=O)N[C@@H](CC(C)C)C(=O)NC(C)(C)C(=O)N1CCC[C@H]1C(=O)N[C@@H](CO)C(=O)N[C@H](C(=O)NC(C)(C)C(=O)N1CCC[C@H]1C(=O)NC(C)(C)C(=O)N[C@@H](CC(C)C)C(=O)NC(C)(C)C(=O)N1CCC[C@H]1C(=O)N[C@H](CO)CC(C)C)C(C)C (HELM PEPTIDE1{[ac].[Aib].N.L.[Aib].P.S.V.[Aib].P.[Aib].L.[Aib].P.[CC(C)C[C@@H](CO)N[*:1]]}$$$$V2.0) | – | – | 0.71 µM | > 25 µM | > 35 | –
CC[C@@](C)(NC(=O)[C@@H]1CCCN1C(=O)C(C)(C)NC(=O)[C@@H](NC(=O)[C@H](CO)NC(=O)[C@@H]1CCCN1C(=O)C(C)(C)NC(=O)[C@H](CC(C)C)NC(=O)[C@H](CC(N)=O)NC(=O)C(C)(C)NC(C)=O)C(C)C)C(=O)N[C@@H](CC(C)C)C(=O)NC(C)(C)C(=O)N1CCC[C@H]1C(=O)N[C@H](CO)CC(C)C (HELM PEPTIDE1{[ac].[Aib].N.L.[Aib].P.S.V.[Aib].P.[CC[C@@](C)(N[*:1])C(=O)[*:2]].L.[Aib].P.[CC(C)C[C@@H](CO)N[*:1]]}$$$$V2.0) | – | – | 0.56 µM | > 25 µM | > 45 | –
CCC(=O)CCCCC[C@@H]1NC(=O)[C@H]2CCCCN2C(=O)[C@H]([C@@H](C)CC)NC(=O)[C@H](Cc2cn(OC)c3ccccc23)NC1=O [APICIDIN] | – | – | – | – | – | 0.19 µM (≈ 0.119 µg/mL)
CC[C@](C)(NC(=O)[C@H](CC(C)C)NC(=O)[C@H](C)NC(=O)C(C)(C)NC(=O)[C@@H]1CCCCN1C(=O)C(C)(C)NC(=O)C(C)(C)NC(=O)CNC(=O)CCNC(=O)[C@H](CC(C)C)NC(=O)C(C)(C)NC(=O)[C@](C)(CC)NC(=O)[C@@H]1CCCCN1C(=O)C(C)(C)NC(=O)[C@@H]1CCCCN1C(C)=O)C(=O)N[C@@H](CC(C)C)C[N+]1=C2CCCN2CCC1 [EFRAPEPTIN G] (Ac-[Pip][Aib][Pip][Iva][Aib]L[βAla]G[Aib][Aib][Pip][Aib]AL[Iva]-X1) | – | – | 0.46 µM | > 25 µM | > 54 | –

Reference: ChEMBL document CHEMBL4811229, “Leveraging Peptaibol Biosynthetic Promiscuity for Next-Generation Antiplasmodial Therapeutics” (J Nat Prod, 2021)
